Compound activity deposited in PubChem by Broad Institute.
This excerpt belongs to a sample that is enriched for hits.
T cruzi growth-1: blocks T. cruzi growth in NIH3T3 culture; AID 624255; 77,000 compounds, 5.9% hits; T. cruzi beta-gal in NIH3T3, GalScreen luminescence, 90 h; inhibition, % at 8.34 µM;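 active = mean inhibition above about 93%, with at least 55% of replicates each passing it, limit read from the data, passing the limit was not always enough; inconclusive = only one of those two conditions holds; inactive = neither condition holds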
IDH1 mut inh: inhibitors of human IDH1 R132H | IDH1 R132H reductase, diaphorase/resazurin fluorescence, 60 min | 70,000 compounds, 0.18% hits | inhibition, % at 10 µM | O75874; in the data active = inhibition above about 34%; inconclusive = no clear call, values can overlap the other calls; inactive = below about 11%;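 note: 0% = DMSO and 100% = no enzyme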
Target sequence (O75874 whole entry R132H): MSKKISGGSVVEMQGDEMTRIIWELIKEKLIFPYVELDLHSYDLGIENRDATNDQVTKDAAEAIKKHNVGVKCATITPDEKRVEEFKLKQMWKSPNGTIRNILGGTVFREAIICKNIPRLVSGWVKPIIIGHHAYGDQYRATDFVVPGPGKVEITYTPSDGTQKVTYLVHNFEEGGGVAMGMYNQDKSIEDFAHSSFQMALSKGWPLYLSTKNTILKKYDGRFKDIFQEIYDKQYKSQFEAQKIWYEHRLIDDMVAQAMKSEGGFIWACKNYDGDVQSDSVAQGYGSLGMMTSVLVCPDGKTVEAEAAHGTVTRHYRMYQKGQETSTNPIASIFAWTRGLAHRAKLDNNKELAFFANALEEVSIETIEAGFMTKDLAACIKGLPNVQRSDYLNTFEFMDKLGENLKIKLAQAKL
GASC1 inh: KDM4C (human) demethylase inhibition | 96,000 compounds, 0.15% hits | Q9H3R0 | GST-KDM4C 2-372, H3K9me3 peptide, LANCE TR-FRET | inhibition, % at 12.5 µM | AID 720574;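 active = mean replicate inhibition above about 25%, with at least 55% of replicates also reaching it, limit read from the data, passing the limit was not always enough; inconclusive = only one of those two conditions met; inactive = neither condition met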
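System: N-terminal GST-fused human GASC-1 (KDM4C) fragment, residues 2-372; amount: enzyme final amount 10 nM; incubation: reaction 30 min RT, detection step 1 h RT; medium: HEPES buffer, pH 7.5, plus ascorbate; technique: LANCE TR-FRET, Eu antibody, ULight-streptavidin, EDTA, ex 340 nm, em 618/671 nm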
T cruzi growth-2: inhibitors of T. cruzi proliferation; shares compounds with T cruzi growth-1; T. cruzi beta-gal in NIH3T3, GalScreen luminescence, 90 h; AID 651739; 5,600 compounds, 72% hits; inhibition, % at 8.35 µM;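 active = mean replicate inhibition above about 95% and at least 55% of replicates individually reaching it, limit read from the data; inconclusive = only one of the two criteria is met; inactive = neither criterion is met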
T cruzi growth-3: Trypanosoma cruzi proliferation inhibition. shares compounds with T cruzi growth-1. T. cruzi beta-gal in NIH3T3, GalScreen luminescence, 90 h. inhibition, % at 2.09 µM. 5,600 compounds, 21% hits. AID 651740;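 active = mean inhibition above about 95%, with at least 55% of replicates also reaching it, limit read from the data; inconclusive = meets just one of the two conditions; inactive = meets neither condition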;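 note: plate controls were neutral control median for no effect and positive control median for full effect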
NIH3T3 tox: cytotoxicity in mouse NIH/3T3 fibroblasts; shares compounds with T cruzi growth-1; NIH/3T3 viability, CellTiter-Glo ATP luminescence, 90 h; 5,600 compounds, 14% hits; cytotoxicity (signal decrease), % at 8.35 µM;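 active = mean signal decrease across replicates above about 35% based on untreated-well scatter, with enough replicates individually passing, limit read from the data; inconclusive = no rule stated though some were filed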;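 note: 0% = median of neutral control wells and 100% = median of positive control wells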
NIH3T3 tox 2: NIH/3T3 (mouse) viability loss. shares compounds with T cruzi growth-1. NIH/3T3 viability, CellTiter-Glo ATP luminescence, 90 h. inhibition, % at 24.9 µM. 5,600 compounds, 56% hits. AID 651744;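 active = mean loss of cell viability signal at or above a set limit, and enough replicates individually reaching it; inconclusive = meets only the mean limit or only the replicate share; inactive = meets neither condition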;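 note: 0% = median of neutral control wells and 100% = median of positive control wells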
Active calls of the source: *; ? = inconclusive; / = not tested or not shown.

SMILES	T cruzi growth-1	IDH1 mut inh	GASC1 inh	T cruzi growth-2	T cruzi growth-3	NIH3T3 tox	NIH3T3 tox 2
C[C@H](CO)N1C[C@H](C)[C@@H](CN(C)S(=O)(=O)c2ccc(F)cc2)OCCCC[C@H](C)Oc2ccc(NC(=O)Nc3ccc(C(F)(F)F)cc3)cc2C1=O	88	1	1	/	/	/	/
CN1C(=O)c2cc(NC(=O)c3ccc(F)c(F)c3)ccc2OC[C@H]2O[C@@H](CC(=O)N[C@H]3CCN(Cc4ccccc4)C3)CC[C@H]21	103*	/	0	94	73	-15	?
CC(C)CC#Cc1ccc2c(c1)O[C@H](CN(C)C(=O)c1cccc(F)c1)[C@@H](C)CN([C@H](C)CO)S2(=O)=O	120*	0	-2	109*	84	4	105*
Cc1noc(C)c1NC(=O)N(C)C[C@H]1Oc2ccc(NC(=O)Nc3ccccc3)cc2CC(=O)N([C@H](C)CO)C[C@@H]1C	-4	0	1	/	/	/	/
Cc1ccc(S(=O)(=O)N(C)C[C@H]2Oc3c(NS(=O)(=O)c4ccc(F)cc4)cccc3C(=O)N([C@@H](C)CO)C[C@@H]2C)cc1	16	-5	8	/	/	/	/
COc1ccccc1-c1ccc2c(c1)O[C@H](CN(C)S(=O)(=O)c1ccc(F)cc1)[C@H](C)CN([C@@H](C)CO)S2(=O)=O	99*	2	-1	95*	85	21	47*
C[C@@H]1CCCCO[C@H](CN(C)S(=O)(=O)c2cccs2)[C@H](C)CN([C@H](C)CO)C(=O)c2cc(NS(=O)(=O)c3ccc(Cl)cc3)ccc2O1	99*	/	-1	102*	114*	-9	9
O=C(C1CCCCC1)N1CC(=O)N2[C@H](C1)[C@H](c1ccc(Br)cc1)[C@@H]2CO	/	/	2	/	/	/	/
CNC[C@H]1Oc2ncc(C#CCC3CCCC3)cc2C(=O)N([C@H](C)CO)C[C@H]1C	?	0	-1	108*	92	11	106*
O=C(C[C@H]1CC[C@H](NS(=O)(=O)c2ccc(F)cc2)[C@@H](CO)O1)NCc1ccccc1F	/	/	1	/	/	/	/
C[C@@H]1CCCCO[C@@H](CN(C)Cc2ccc(C(F)(F)F)cc2)[C@H](C)CN([C@H](C)CO)C(=O)c2cc(NC(=O)C3CCCCC3)ccc2O1	118*	/	-1	89	104*	22	17
C[C@H](C(=O)N(C)C[C@H]1OCc2ccccc2-c2c(n(C)c3ccccc23)C(=O)N([C@H](C)CO)C[C@@H]1C)c1ccccc1	/	/	1	/	/	/	/
CN1CCN(C(=O)C[C@H]2C=C[C@H](NS(=O)(=O)c3cccc(F)c3)[C@@H](CO)O2)CC1	-10	0	1	/	/	/	/
C[C@H](CO)N1C[C@H](C)[C@H](CN(C)Cc2cccnc2)Oc2cc(-c3ccncc3)ccc2S1(=O)=O	71	26	/	/	/	/	/
C[C@H]1CN([C@@H](C)CO)S(=O)(=O)c2ccc(-c3cccnc3)cc2O[C@@H]1CN(C)C(=O)c1cccc(F)c1	45	8	10	/	/	/	/
Cn1cnc(S(=O)(=O)N2CCCCN3[C@H](C2)[C@H](c2ccc(-c4ccccc4)cc2)[C@@H]3CO)c1	103*	/	-1	6	11	-12	-16
COc1ccccc1NC(=O)N[C@H]1CC[C@@H](CCn2cc(C3(O)CCCC3)nn2)O[C@H]1CO	36	-1	0	/	/	/	/
C[C@H](CO)N1C[C@H](C)[C@H](CN(C)Cc2cncnc2)Oc2cc(/C=C/c3ccccc3)ccc2S1(=O)=O	75	0	-5	/	/	/	/
COCC(=O)Nc1ccc2c(c1)C(=O)N(C)C[C@H](OC)[C@H](C)CN(C(=O)c1ccccc1)[C@H](C)CO2	9	0	1	/	/	/	/
Cc1ccc(S(=O)(=O)Nc2ccc3c(c2)C(=O)N([C@@H](C)CO)C[C@H](C)[C@@H](CN(C)S(=O)(=O)c2ccc(F)cc2)OCCCC[C@@H](C)O3)cc1	/	0	0	/	/	/	/
Cc1cccc(S(=O)(=O)N2CCCCN3[C@H](CO)[C@@H](c4ccc(-c5ccccc5)cc4)[C@@H]3C2)c1	105*	/	/	99*	64	26	11
C[C@@H]1CCCCO[C@@H](CN(C)C)[C@H](C)CN([C@@H](C)CO)C(=O)c2cc(NC(=O)Nc3ccc(F)cc3)ccc2O1	0	4	5	/	/	/	/
COCC(=O)N1CC2(CCN(Cc3cccnc3)CC2)c2c(n(C)c3cc(OC)ccc23)[C@@H]1CO	/	/	0	/	/	/	/
C[C@@H]1CN([C@H](C)CO)C(=O)c2cccc(NS(=O)(=O)c3ccc(Cl)cc3)c2O[C@@H]1CN(C)S(=O)(=O)c1ccc(Cl)cc1	6	/	2	/	/	/	/
CC(=O)N1[C@H](C(=O)NC2CCC2)[C@@H](CO)[C@@H]2Cn3c(ccc(-c4ccccc4)c3=O)[C@@H]21	21	/	1	/	/	/	/
SMILES	T cruzi growth-1	IDH1 mut inh	GASC1 inh	T cruzi growth-2	T cruzi growth-3	NIH3T3 tox	NIH3T3 tox 2
CO[C@H]1CN(C)C(=O)c2ccc(NC(=O)c3nc4ccccc4s3)cc2OC[C@@H](C)N(Cc2ccncc2)C[C@H]1C	/	0	1	/	/	/	/
O=C(NCCc1ccccc1)[C@H]1[C@H](CO)[C@H]2Cn3c(cccc3=O)[C@@H]1N2C(=O)C1CCCC1	79	/	-1	/	/	/	/
O=C(C[C@@H]1C[C@H]2c3cc(NC(=O)C4CCOCC4)ccc3O[C@H]2[C@H](CO)O1)NCc1ccc(Oc2ccccc2)cc1	142*	0	0	-3	7	2	-6
C[C@@H]1CN([C@@H](C)CO)S(=O)(=O)c2ccc(C#Cc3ccncc3)cc2O[C@H]1CN(C)S(=O)(=O)c1ccc(F)cc1	90	-1	-6	/	/	/	/
CCc1cnc(N2[C@@H](C#N)[C@H](c3ccc(C#CCC4CCCC4)cc3)[C@@H]2CO)s1	105*	/	0	108*	?	-7	12
O=C(C[C@H]1CC[C@H]2[C@@H](COC[C@H](O)CN2C(=O)Nc2cc(Cl)cc(Cl)c2)O1)N1CCCCC1	99*	/	0	109*	39	11	20
Cc1cccc(S(=O)(=O)N2CCCCN3[C@H](CO)[C@H](c4ccc(-c5ccccc5)cc4)[C@H]3C2)c1	62	/	/	/	/	/	/
Cc1noc(C)c1NC(=O)N1C[C@@H](O)COC[C@H]2O[C@H](CC(=O)NCC3CC3)CC[C@@H]21	101*	/	0	36	31	-11	-14
CN(C)C(=O)c1ccc(-c2ccc3c(c2)[C@@H]2[C@@H](CCN2Cc2ccc4c(c2)OCO4)[C@H](CO)N3)cc1	40	/	1	/	/	/	/
O=C(C1CCC1)N1CC[C@@H]2[C@H](CO)Nc3ccc(-c4cccc(F)c4)cc3[C@@H]21	?	/	1	106*	91	1	70*
